The source made the active and inactive calls. No cut-off for these calls is given here.
Experiments:
Porphyromonas gingivalis [1] = assay: Antibacterial activity against Porphyromonas gingivalis 381 assessed as bacterial growth inhibition at 1 uM treated for 24 hrs by WST1 assay relative to control; format: functional; conditions: read-out: GI
Procedure, shortened: (§1)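 P. gingivalis 381 read by colorimetric WST-1 after 24 h. Derivatives were tested at 1, 10 and 100 μM. Tetracycline was run at 2.81 μM and ZAF at 25 and 50 μM as positive controls, with DMSO as negative control. Percent growth inhibition is versus medium-only cultures. Derivatives had 6 independent replicates per condition; controls had 36.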

Porphyromonas gingivalis [2] = assay: Antibacterial activity against Porphyromonas gingivalis 381 assessed as bacterial growth inhibition at 100 uM treated for 24 hrs by WST1 assay relative to control; format: functional; conditions: read-out: GI; procedure, shortened: as §1
Porphyromonas gingivalis [3] = assay: Antibacterial activity against Porphyromonas gingivalis 381 assessed as bacterial growth inhibition at 10 uM treated for 24 hrs by WST1 assay relative to control; format: functional; conditions: read-out: GI; procedure, shortened: as §1
Porphyromonas gingivalis [4] = assay: Bactericidal activity against Porphyromonas gingivalis 381 assessed as growth inhibition at 10 uM treated for 24 hrs under anaerobic conditions followed by culturing in blood agar plate and measured after 5 days of incubation in an anaerobic chamber by CFU assay; format: functional, organism-based
Procedure, shortened: (§2)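 P. gingivalis 381 was exposed in media for 24 h at 1, 10 or 100 μM, then grown on blood agar plates for 5 days under anaerobic conditions and counted as CFUs/mL. Percent inhibition = 100 × [CFUs/mL control − CFUs/mL experimental]/CFUs/mL control, versus medium-only bacteria. Six independent replicates per condition for test compounds, 12 for controls (tetracycline 2.81 μM, ZAF 25/50 μM, DMSO).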

[5] = Cytotoxicity against hTERT-immortalized human OKF6 cells assessed as large and flattened cell morphology at 10 uM incubated for 24 hrs by trypan blue dye based light inverted microscopic analysis; conditions: okf6, 24 h
Procedure, shortened: (§3)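 OKF6 cells were imaged by microscopy after 24 h treatment, with derivatives at 10 μM, to judge cell morphology and density from whole-well images. Medium-only and DMSO wells served as negative controls. Staurosporine 8 μM and ZAF 25 μM served as positive controls.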

Porphyromonas gingivalis [6] = assay: Bactericidal activity against Porphyromonas gingivalis 381 assessed as growth inhibition at 100 uM treated for 24 hrs under anaerobic conditions followed by culturing in blood agar plate and measured after 5 days of incubation in an anaerobic chamber by CFU assay relative to control; format: functional; conditions: read-out: GI; procedure, shortened: as §2
[7] = Cytotoxicity against hTERT-immortalized human OKF6 cells assessed as cell viability at 1 uM incubated for 24 hrs by Annexin V-FITC/propidium iodide staining based flow cytometric analysis relative to control; conditions: read-out: Activity
Procedure, shortened: (§4)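 OKF6/hTERT oral keratinocytes were treated for 24 h, then apoptosis and necrosis were assessed by flow cytometry. DMSO served as negative control; staurosporine 8 μM and ZAF 25 μM served as positive controls. Data come from two independent experiments run in duplicate, with at least 10,000 events analysed per condition.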

[8] = tested on: Aggregatibacter actinomycetemcomitans; assay: Antibacterial activity against Aggregatibacter actinomycetemcomitans JP2 assessed as bacterial growth inhibition at 1 to 100 uM treated for 24 hrs by WST1 assay; format: functional, organism-based; conditions: dose microM 1-100, time 24.0 hrs
Procedure, shortened: (§5)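 WST-1 colorimetric growth assay across oral bacterial species, 24 h exposure. DMSO as negative control. Positive controls were ZAF at 25 and 50 μM, or penicillin/streptomycin 1X (100 U/mL penicillin, 100 μg/mL streptomycin). Percent growth inhibition is relative to cultures in medium only, averaged from six independent replicates per condition.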

Veillonella parvula = assay: Antibacterial activity against Veillonella parvula ATCC 10790 assessed as bacterial growth inhibition at 1 to 100 uM treated for 24 hrs by WST1 assay; format: functional, organism-based; conditions: dose microM 1-100, time 24.0 hrs; procedure, shortened: as §5
[9] = Cytotoxicity against hTERT-immortalized human OKF6 cells assessed as cell viability at 10 uM incubated for 24 hrs by Annexin V-FITC/propidium iodide staining based flow cytometric analysis relative to control; conditions: read-out: Activity; procedure, shortened: as §4
[10] = Cytotoxicity against hTERT-immortalized human OKF6 cells assessed as reduction in cell density at 10 uM incubated for 24 hrs by trypan blue dye based light inverted microscopic analysis; conditions: okf6, 24 h; procedure, shortened: as §3
Porphyromonas gingivalis [11] = assay: Antibacterial activity against Porphyromonas gingivalis 381 assessed as bacterial growth inhibition at 2.81 uM treated for 24 hrs by WST1 assay relative to control; format: functional; conditions: read-out: GI; procedure, shortened: as §1
Porphyromonas gingivalis [12] = assay: Bactericidal activity against Porphyromonas gingivalis 381 assessed as growth inhibition at 1 uM treated for 24 hrs under anaerobic conditions followed by culturing in blood agar plate and measured after 5 days of incubation in an anaerobic chamber by CFU assay relative to control; format: functional, organism-based; procedure, shortened: as §2
[13] = Cytotoxicity against hTERT-immortalized human OKF6 cells assessed as small and rounded cell morphology at 10 uM incubated for 24 hrs by trypan blue dye based light inverted microscopic analysis; conditions: okf6, 24 h
Procedure, shortened: (§6)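 Immortalized oral keratinocytes (OKF6/hTERT) were exposed for 24 h to test compounds at 10 μM. Controls were staurosporine at 8 μM or zafirlukast at 25 μM (positive) and medium only or DMSO (negative). Whole-well microscope images were then scored qualitatively for cell density and morphology (size, shape, spacing between cells).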

Porphyromonas gingivalis [14] = assay: Antibacterial activity against Porphyromonas gingivalis 381 assessed as bacterial growth inhibition at 1 to 100 uM treated for 24 hrs by WST1 assay relative to control; format: functional; procedure, shortened: as §1
[15] = Cytotoxicity against hTERT-immortalized human OKF6 cells assessed as small and rounded cell morphology at 25 uM incubated for 24 hrs by trypan blue dye based light inverted microscopic analysis; conditions: okf6, 24 h; procedure, shortened: as §3
Porphyromonas gingivalis [16] = assay: Antibacterial activity against Porphyromonas gingivalis 381 assessed as bacterial growth inhibition at 25 uM treated for 24 hrs by WST1 assay relative to control; format: functional; conditions: read-out: GI; procedure, shortened: as §1
[17] = Cytotoxicity against hTERT-immortalized human OKF6 cells assessed as reduction in cell density at 25 uM incubated for 24 hrs by trypan blue dye based light inverted microscopic analysis; conditions: okf6, 24 h; procedure, shortened: as §3
Porphyromonas gingivalis [18] = assay: Antibacterial activity against Porphyromonas gingivalis 381 assessed as bacterial growth inhibition at 50 uM treated for 24 hrs by WST1 assay relative to control; format: functional; conditions: read-out: GI; procedure, shortened: as §1
[19] = Cytotoxicity against hTERT-immortalized human OKF6 cells assessed as small and rounded cell morphology at 8 uM incubated for 24 hrs by trypan blue dye based light inverted microscopic analysis; conditions: okf6, 24 h; procedure, shortened: as §6
[20] = Cytotoxicity against hTERT-immortalized human OKF6 cells assessed as reduction in cell density at 8 uM incubated for 24 hrs by trypan blue dye based light inverted microscopic analysis; conditions: okf6, 24 h; procedure, shortened: as §6
[21] = dose microM 1-100, time 24.0 hrs

Structure (SMILES) | inhibition of growth at 1 µM (Porphyromonas gingivalis [1]) [%] | inhibition of growth at 100 µM (Porphyromonas gingivalis [2]) [%] | inhibition of growth at 10 µM (Porphyromonas gingivalis [3]) [%] | Activity (Porphyromonas gingivalis [4]) | inhibition of growth at 100 µM (Porphyromonas gingivalis [6]) [%] | viability at 24 h, 1 µM [7] [%] | growth inhibition (GI) [8] | growth inhibition (GI) (Veillonella parvula) | viability at 24 h, 10 µM [9] [%] | Activity [10] | other results
COc1ccc(Cc2cn(C)c3ccccc23)cc1C(=O)NS(=O)(=O)c1ccccc1C | 16 | 74 | 56 | – | – | – | – | – | – | – | –
COc1ccc(Cc2cn(C)c3ccccc23)cc1C(=O)NS(=O)(=O)c1ccc(F)cc1 | – | 58 | 59 | inactive | 100 | 76 | inactive | inactive | 49 | Non-Toxic | Activity [5]: Non-Toxic
COc1ccc(Cc2cn(C)c3ccccc23)cc1C(=O)NS(=O)(=O)c1ccc2ccccc2c1 | – | 58 | – | inactive | 100 | 76 | inactive | inactive | 49 | Toxic | Activity [5]: Non-Toxic
COc1ccc(Cc2cn(C)c3ccc([N+](=O)[O-])cc23)cc1C(=O)NS(=O)(=O)c1ccc2ccccc2c1 | – | 58 | 57 | – | – | – | – | – | – | – | –
CN(C)[C@@H]1C(O)=C(C(N)=O)C(=O)[C@@]2(O)C(O)=C3C(=O)c4c(O)cccc4[C@@](C)(O)[C@H]3C[C@@H]12 [TETRACYCLINE] | – | – | – | – | – | – | – | – | – | – | inhibition of growth at 2.81 µM (Porphyromonas gingivalis [11]): 51%
COc1ccc(Cc2cn(C)c3ccccc23)cc1C(=O)NS(=O)(=O)c1cccc(F)c1 | 14 | 73 | 57 | inactive | 100 | 76 | inactive | inactive | 49 | Non-Toxic | Activity [5]: Non-Toxic
COc1ccc(Cc2cn(C)c3ccc([N+](=O)[O-])cc23)cc1C(=O)NS(=O)(=O)c1ccc([N+](=O)[O-])cc1 | 53 | 58 | 59 | Active | 100 | 76 | inactive | inactive | 49 | Toxic | Activity (Porphyromonas gingivalis [12]): Active; Activity [13]: Toxic
COc1ccc(Cc2c[nH]c3ccccc23)cc1C(=O)NS(=O)(=O)c1ccc(F)cc1 | – | – | – | – | – | – | – | – | – | – | growth inhibition (GI) (Porphyromonas gingivalis [14]; [21]): inactive
COc1ccc(Cc2cn(C)c3ccccc23)cc1C(=O)NS(=O)(=O)c1ccccc1F | – | 55 | – | – | – | – | – | – | – | – | –
COc1ccc(Cc2cn(C)c3ccc([N+](=O)[O-])cc23)cc1C(=O)NS(=O)(=O)c1ccc(F)cc1 | – | 58 | 59 | – | – | – | – | – | – | – | –
COc1ccc(Cc2cn(C)c3ccc([N+](=O)[O-])cc23)cc1C(=O)NS(=O)(=O)c1ccccc1F | 53 | 58 | 59 | – | – | – | – | – | – | – | –
COc1cc(C(=O)NS(=O)(=O)c2ccccc2C)ccc1Cc1cn(C)c2ccc(NC(=O)OC3CCCC3)cc12 [ZAFIRLUKAST] | – | – | – | – | – | – | – | – | – | – | Activity [15]: Toxic; inhibition of growth at 25 µM (Porphyromonas gingivalis [16]): 70%; Activity [17]: Toxic; inhibition of growth at 50 µM (Porphyromonas gingivalis [18]): 68%
COc1ccc(Cc2c[nH]c3ccccc23)cc1C(=O)NS(=O)(=O)c1ccccc1F | – | – | – | – | – | – | – | – | – | – | growth inhibition (GI) (Porphyromonas gingivalis [14]; [21]): inactive
CN[C@@H]1C[C@H]2O[C@@](C)([C@@H]1OC)n1c3ccccc3c3c4c(c5c6ccccc6n2c5c31)C(=O)NC4 [STAUROSPORINE] | – | – | – | – | – | – | – | – | – | – | Activity [19]: Toxic; Activity [20]: Toxic
COc1ccc(Cc2c[nH]c3ccccc23)cc1C(=O)NS(=O)(=O)c1ccc2ccccc2c1 | – | – | – | – | – | – | – | – | – | – | growth inhibition (GI) (Porphyromonas gingivalis [14]; [21]): inactive
COc1ccc(Cc2cn(C)c3ccccc23)cc1C(=O)NS(=O)(=O)c1ccc([N+](=O)[O-])cc1 | – | – | – | – | – | – | – | – | – | – | growth inhibition (GI) (Porphyromonas gingivalis [14]; dose microM 1-100): 0%
COc1ccc(Cc2cn(C)c3ccc([N+](=O)[O-])cc23)cc1C(=O)NS(=O)(=O)c1cccc(F)c1 | 53 | 58 | 59 | Active | 100 | 76 | inactive | inactive | 49 | Toxic | Activity (Porphyromonas gingivalis [12]): Active; Activity [13]: Toxic
COc1ccc(Cc2cn(C)c3ccccc23)cc1C(=O)NS(=O)(=O)c1cccc([N+](=O)[O-])c1 | 18 | 58 | 50 | inactive | 100 | 76 | inactive | inactive | 49 | Non-Toxic | Activity [5]: Non-Toxic; growth inhibition (GI) (Porphyromonas gingivalis [14]; dose microM 1-100): 18%
COc1ccc(Cc2cn(C)c3ccc([N+](=O)[O-])cc23)cc1C(=O)NS(=O)(=O)c1cccc([N+](=O)[O-])c1 | 53 | 58 | 59 | – | – | – | – | – | – | – | –
COc1ccc(Cc2cn(C)c3ccc([N+](=O)[O-])cc23)cc1C(=O)NS(=O)(=O)c1ccccc1 | 0 | – | – | – | – | – | – | – | – | – | –
